{
  "source": "ChEMBL document CHEMBL4513216",
  "about": "“Probing the Open Global Health Chemical Diversity Library for Multistage-Active Starting Points for Next-Generation Antimalarials” (ACS Infect Dis, 2020)",
  "assay": "Toxicity liver stage against HepG2, at 10uM",
  "assay_type": "cell-based",
  "design": "test concentration 10 uM, cell line HepG2-A16-CD81EGFP",
  "conditions": "human, HepG2-A16-CD81EGFP cells; read-out: INHIBITION",
  "in_short": "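Uninfected HepG2-A16-CD81EGFP cells, 3 × 10^3 per well, 1536-well, plated on prespotted compound at 10 μM final, parasite-free screening media added to match infected plates; puromycin 10 μM positive, DMSO 0.5% negative; run in parallel with 48 h PbLuc assay at 37 °C, 5% CO2; viability by CellTiter-Glo luminescence, normalized to controls.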",
  "data": [
    {"smiles": "CCOC(=O)N1CC(=O)N(Cc2ccc(OC)cc2)CC(O)C1", "note": "(stereo not given)", "values": [
      {"measurement": "cytotoxicity at 10 µM", "value": -2.67, "unit": "%"}
    ]},
    {"smiles": "COCCN1C(=O)c2ccc(C(=O)NCCc3c[nH]cn3)cc2C1=O", "values": [
      {"measurement": "cytotoxicity at 10 µM", "value": -7.13, "unit": "%"}
    ]},
    {"smiles": "Cc1ccc(S(=O)(=O)c2ncccc2CN2CCN(C)CC2)cc1", "values": [
      {"measurement": "cytotoxicity at 10 µM", "value": -51.3, "unit": "%"}
    ]},
    {"smiles": "Cc1ccc(S(=O)(=O)c2ncccc2CN2CCN(CCO)CC2)cc1", "values": [
      {"measurement": "cytotoxicity at 10 µM", "value": -49.1, "unit": "%"}
    ]},
    {"smiles": "O=C(NCc1ccc(F)cc1)NCC(O)(c1ccco1)C1CC1", "note": "(stereo not given)", "values": [
      {"measurement": "cytotoxicity at 10 µM", "value": -115, "unit": "%"}
    ]},
    {"smiles": "Cc1cc(=O)n(CCNS(=O)(=O)c2cccc(C(F)(F)F)c2)cn1", "values": [
      {"measurement": "cytotoxicity at 10 µM", "value": -6.98, "unit": "%"}
    ]},
    {"smiles": "CS(=O)(=O)N1CCCC1CS(=O)(=O)c1ccccc1", "note": "(stereo not given)", "values": [
      {"measurement": "cytotoxicity at 10 µM", "value": 1.01, "unit": "%"}
    ]},
    {"smiles": "Cc1nc(CN2CCc3nc(N4CCCC4)nc(NC(C)C)c3C2)cs1", "values": [
      {"measurement": "cytotoxicity at 10 µM", "value": 2.72, "unit": "%"}
    ]},
    {"smiles": "CC(C)N1CCc2ncn(C)c2C1C(=O)NCCN1CCCC1", "note": "(stereo not given)", "values": [
      {"measurement": "cytotoxicity at 10 µM", "value": -0.511, "unit": "%"}
    ]},
    {"smiles": "Cc1cnc(N2CCc3c(CN(C)Cc4ccco4)cncc3C2)nc1", "values": [
      {"measurement": "cytotoxicity at 10 µM", "value": 4.15, "unit": "%"}
    ]},
    {"smiles": "c1cc(CN2CC[C@H]3C[C@H](c4nc(C5CC5)cs4)O[C@@H]3C2)ccn1", "values": [
      {"measurement": "cytotoxicity at 10 µM", "value": 8.81, "unit": "%"}
    ]},
    {"smiles": "CCCN1Cc2cc(Br)ccc2OCC1=O", "values": [
      {"measurement": "cytotoxicity at 10 µM", "value": 3.72, "unit": "%"}
    ]},
    {"smiles": "CC(C)CNC(=O)c1c(-n2cnnn2)sc2c1CCCC2", "values": [
      {"measurement": "cytotoxicity at 10 µM", "value": 10.8, "unit": "%"}
    ]},
    {"smiles": "COCCNC(=O)c1sc(Nc2ccc(Cl)cn2)nc1C", "values": [
      {"measurement": "cytotoxicity at 10 µM", "value": 32.4, "unit": "%"}
    ]},
    {"smiles": "COc1cccc(N2CCN(CC(O)c3cc(C)ccc3C)CC2)c1", "note": "(stereo not given)", "values": [
      {"measurement": "cytotoxicity at 10 µM", "value": 4.91, "unit": "%"}
    ]},
    {"smiles": "Cc1cc(NC(=O)C(C)Cn2cc(Br)cn2)no1", "note": "(stereo not given)", "values": [
      {"measurement": "cytotoxicity at 10 µM", "value": -2.04, "unit": "%"}
    ]},
    {"smiles": "C=C/C=c1\\c(=C/C)oc2c(NCc3ccccc3)nc(C)nc12", "values": [
      {"measurement": "cytotoxicity at 10 µM", "value": 24.8, "unit": "%"}
    ]},
    {"smiles": "Clc1cccc(-n2cnnn2)c1N1CCCCC1", "values": [
      {"measurement": "cytotoxicity at 10 µM", "value": 17.4, "unit": "%"}
    ]},
    {"smiles": "CN1CCCC(c2cncc(-c3cccc(C(F)(F)F)c3)n2)C1", "note": "(stereo not given)", "values": [
      {"measurement": "cytotoxicity at 10 µM", "value": 8.92, "unit": "%"}
    ]},
    {"smiles": "CCCS(=O)(=O)N1CCC(n2nc(-c3cc(C)oc3C)ccc2=O)CC1", "values": [
      {"measurement": "cytotoxicity at 10 µM", "value": 14.6, "unit": "%"}
    ]},
    {"smiles": "CNc1nc(C2CCN(C(=O)CC3CCCC3)C2)nc2c1CN(C)CC2", "note": "(stereo not given)", "values": [
      {"measurement": "cytotoxicity at 10 µM", "value": -40.4, "unit": "%"}
    ]},
    {"smiles": "COCc1ccc(C(=O)N2CCC(c3cc4nccnc4[nH]3)CC2)cc1", "values": [
      {"measurement": "cytotoxicity at 10 µM", "value": -39, "unit": "%"}
    ]},
    {"smiles": "CNc1nc(C2CCCN2C(C)=O)nc2c1CN(C1CCCC1)CC2", "note": "(stereo not given)", "values": [
      {"measurement": "cytotoxicity at 10 µM", "value": -9.44, "unit": "%"}
    ]},
    {"smiles": "Cc1cc(CNC(=O)c2cc(NC(=O)C(C)C)ccc2Cl)no1", "values": [
      {"measurement": "cytotoxicity at 10 µM", "value": 13.6, "unit": "%"}
    ]},
    {"smiles": "O=C(NC(c1ccc(Cl)cc1)C(F)(F)F)c1nc(=O)[nH][nH]1", "note": "(stereo not given)", "values": [
      {"measurement": "cytotoxicity at 10 µM", "value": 11.5, "unit": "%"}
    ]},
    {"smiles": "Cc1cccc(C)c1OCCCN1CCN(CC2CCCO2)CC1", "note": "(stereo not given)", "values": [
      {"measurement": "cytotoxicity at 10 µM", "value": 9.09, "unit": "%"}
    ]},
    {"smiles": "CCC(O)CN1CCN(C(=O)CCSC)CC1", "note": "(stereo not given)", "values": [
      {"measurement": "cytotoxicity at 10 µM", "value": -3.5, "unit": "%"}
    ]},
    {"smiles": "CC(=O)NC1CCCN(c2nc3ccccc3cc2CO)C1", "note": "(stereo not given)", "values": [
      {"measurement": "cytotoxicity at 10 µM", "value": -50.1, "unit": "%"}
    ]},
    {"smiles": "COc1ccccc1CCN(C)C(C)c1nc(-c2cccnc2)no1", "note": "(stereo not given)", "values": [
      {"measurement": "cytotoxicity at 10 µM", "value": -2.04, "unit": "%"}
    ]},
    {"smiles": "Cc1ccccc1Cc1nc(CSc2nnc(N)n2C2CC2)no1", "values": [
      {"measurement": "cytotoxicity at 10 µM", "value": 18, "unit": "%"}
    ]},
    {"smiles": "CCN(CC)CC(=O)N1CCN(CCCc2ccncc2)CC1", "values": [
      {"measurement": "cytotoxicity at 10 µM", "value": -60.5, "unit": "%"}
    ]},
    {"smiles": "Cc1cc(NC(=O)NCc2ccc(S(=O)(=O)N3CCCC3)s2)no1", "values": [
      {"measurement": "cytotoxicity at 10 µM", "value": -2.24, "unit": "%"}
    ]},
    {"smiles": "CN(C)c1nc(N)nc(CN2CCC(c3ccccc3)CC2)n1", "values": [
      {"measurement": "cytotoxicity at 10 µM", "value": 7.36, "unit": "%"}
    ]},
    {"smiles": "CCOCCN1CCN(CC(=O)N2CCCC2)CC1C", "note": "(stereo not given)", "values": [
      {"measurement": "cytotoxicity at 10 µM", "value": -3.82, "unit": "%"}
    ]},
    {"smiles": "CCc1nnc(C2Cc3ccccc3CN2Cc2cc(C)on2)o1", "note": "(stereo not given)", "values": [
      {"measurement": "cytotoxicity at 10 µM", "value": -7.77, "unit": "%"}
    ]},
    {"smiles": "Cc1c(NCc2cccc(C#N)c2)cccc1S(=O)(=O)NC1CC1", "values": [
      {"measurement": "cytotoxicity at 10 µM", "value": 42.5, "unit": "%"}
    ]},
    {"smiles": "CC(C)(C)c1cnc(CN2CCC(CN3CCOCC3)CC2)o1", "values": [
      {"measurement": "cytotoxicity at 10 µM", "value": 3.63, "unit": "%"}
    ]},
    {"smiles": "OCCOc1ccc(NCc2cccc3[nH]ccc23)cn1", "values": [
      {"measurement": "cytotoxicity at 10 µM", "value": 0.205, "unit": "%"}
    ]},
    {"smiles": "Cc1ncccc1C(=O)NCc1ccccc1CN(C)Cc1ccco1", "values": [
      {"measurement": "cytotoxicity at 10 µM", "value": 8.35, "unit": "%"}
    ]},
    {"smiles": "CN1CCN(C(CNC(=O)c2ccc(Cl)cc2F)c2cccs2)CC1", "note": "(stereo not given)", "values": [
      {"measurement": "cytotoxicity at 10 µM", "value": 84.6, "unit": "%"}
    ]},
    {"smiles": "Cc1ccc(CC(=O)N2CCOCC2c2c(C)n[nH]c2C)cc1", "note": "(stereo not given)", "values": [
      {"measurement": "cytotoxicity at 10 µM", "value": 5.12, "unit": "%"}
    ]},
    {"smiles": "Cn1c(CCNc2nccnc2C#N)nc2ccc(F)cc21", "values": [
      {"measurement": "cytotoxicity at 10 µM", "value": -6.92, "unit": "%"}
    ]},
    {"smiles": "O=C(C[S+]([O-])Cc1ccc(F)cc1Cl)NC1CCCC1", "note": "(stereo not given)", "values": [
      {"measurement": "cytotoxicity at 10 µM", "value": 9.5, "unit": "%"}
    ]},
    {"smiles": "Cn1c2ncccc2c(=O)n1CC(=O)NCCC1=CCCCC1", "values": [
      {"measurement": "cytotoxicity at 10 µM", "value": 19, "unit": "%"}
    ]},
    {"smiles": "CCC(C)(COc1ncccc1Cl)NCC(=O)NC1CCCCC1", "note": "(stereo not given)", "values": [
      {"measurement": "cytotoxicity at 10 µM", "value": 0.651, "unit": "%"}
    ]},
    {"smiles": "CC(NCC(N)=O)c1c(F)cccc1Cl", "note": "(stereo not given)", "values": [
      {"measurement": "cytotoxicity at 10 µM", "value": -0.725, "unit": "%"}
    ]},
    {"smiles": "O=C(NCCCc1nc(=O)[nH][nH]1)c1ccc(Cl)cn1", "values": [
      {"measurement": "cytotoxicity at 10 µM", "value": -47.6, "unit": "%"}
    ]},
    {"smiles": "CO[C@H]1CN(C(=O)OC(C)(C)C)CC1NCc1ccoc1", "note": "(stereo not given in full)", "values": [
      {"measurement": "cytotoxicity at 10 µM", "value": -51.8, "unit": "%"}
    ]},
    {"smiles": "Cc1n[nH]c(C)c1CNC(=O)N(Cc1ccccc1)CC(C)(C)O", "values": [
      {"measurement": "cytotoxicity at 10 µM", "value": 1.72, "unit": "%"}
    ]},
    {"smiles": "CN1CCN(c2ccc(CO)cc2F)CC1", "values": [
      {"measurement": "cytotoxicity at 10 µM", "value": -42, "unit": "%"}
    ]},
    {"smiles": "CC(C)(C)c1ccc(C2(C(=O)NCCS(N)(=O)=O)CC2)cc1", "values": [
      {"measurement": "cytotoxicity at 10 µM", "value": 0.515, "unit": "%"}
    ]},
    {"smiles": "CCO[C@H]1CC[C@H]2[C@H]1OCCN2C(=O)c1nn(C)c2ccccc12", "values": [
      {"measurement": "cytotoxicity at 10 µM", "value": 7.28, "unit": "%"}
    ]},
    {"smiles": "Cc1cc(C(=O)N2CCc3nc(N4CCCC4)nc(C)c3CC2)c(C)o1", "values": [
      {"measurement": "cytotoxicity at 10 µM", "value": -108, "unit": "%"}
    ]},
    {"smiles": "Cc1nc2c(c(NC3CC3)n1)CCN(C(=O)C1(C#N)CC1)CC2", "values": [
      {"measurement": "cytotoxicity at 10 µM", "value": -104, "unit": "%"}
    ]},
    {"smiles": "Cc1ncccc1NC(=O)c1nc2c(n1C)CCN(C(=O)C1CC1)C2", "values": [
      {"measurement": "cytotoxicity at 10 µM", "value": -99.6, "unit": "%"}
    ]}
  ]
}
